{"source": "paper PMC9730744", "about": "(ACS Omega, 2022)", "key": {"[1]": {"test_system": "rat synovial cells", "experiment": "LDH activity assay of synovial cells in vitro", "assay_type": "cell-based", "details": "for LDH activity ± SD: 1 μM, supernatant of rat synovial cells, 48 h; for LDH content in the supernatant / damage to synovial cells (in words): compared with the normal group", "procedure,_shortened": "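Log-phase rat synovial cells (2 × 10⁴/well) were cultured 48 h at 37 °C, 5% CO₂. They then received test compound at graded concentrations, methotrexate, or DMSO vehicle for 48 h. Plates were centrifuged 10 min, and supernatant LDH was assayed with a kit. Activity (U/L) = [(OD sample − OD control)/([…] − OD blank)] × 0.2 mM × 1000. Three independent experiments, each in triplicate.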"}, "[2]": {"test_system": "CFA-induced arthritis in rats", "experiment": "Complete Freund's adjuvant induced arthritis in rats", "assay_type": "in vivo, rat", "details": "for IL-6 content in serum after treatment / TNF-α content in serum after treatment: high dose (100 mg·kg^–1·d^–1) and low dose (50 mg·kg^–1·d^–1); for IL-6 content in serum after treatment: Figure 4c; for TNF-α content in serum after treatment: Figure 4d; for change of paw volume before and after treatment: oral", "procedure,_shortened": "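SPF adult rats (200 ± 20 g) were acclimatized 2 weeks at 22 ± 3 °C and 40–70% humidity. Arthritis was induced with 0.1 mL CFA injected 2 cm from the tail root; the normal group received saline. From day 14 after induction, rats were dosed orally at 50 or 100 mg·kg⁻¹·d⁻¹ daily for 14 days. Paw volume was measured by toe volume meter before induction and on dosing days 1 and 14.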"}, "[3]": {"experiment": "Acute toxicity test in mice", "details": "both, mouse, in vivo, po", "procedure,_shortened": "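Single oral gavage of 0.4 mL test substance to SPF mice (18–22 g) after 1-week acclimatization at 22 ± 2 °C on a 12 h light/dark cycle. Mice were randomized into 10 groups, half male and half female, fasted 8 h before dosing and 2 h after. Mortality, death time and signs of poisoning were recorded over 14 days, and LD50 was taken as the acute toxicity measure.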"}, "[4]": {"test_system": "TNF-α, IL-1β, and IL-6 in rat synovial cells", "experiment": "Inflammatory cytokines in the rat synovial cell supernatant", "assay_type": "cell-based", "details": "1 μM, LPS 1 μg·mL^–1, compared with the LPS group, p < 0.01", "procedure,_shortened": "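After 24 h they were stimulated with LPS (1 μg·mL⁻¹) for 24 h, then treated with test compound or methotrexate at 1 μM for 24 h. Supernatant was centrifuged at 3000 rpm for 15 min, and TNF-α, IL-1β and IL-6 were measured by ELISA. Three independent experiments, each in triplicate.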"}, "[5]": {"test_system": "TLR4, MyD88, NF-κB, and IκB in rat synovial cells", "experiment": "TLR4/NF-κB signaling pathway protein expression in rat synovial cells", "assay_type": "cell-based", "details": "1 μM, LPS 1 μg·mL^–1, compared with the LPS group, p < 0.01", "procedure,_shortened": "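Synovial cells (5000/well) were cultured 24 h, stimulated with LPS (1 μg·mL⁻¹) for 24 h, then treated with test compound at 1 μM for 24 h. Cells were fixed in 4% fixative for 45 min, permeabilized with 0.25% Triton for 15 min and blocked with 5% BSA for 10 min. Rabbit anti-rat primaries (1:100 or 1:200) were applied overnight at 4 °C, then FITC goat anti-rabbit (1:400, 30 min, 37 °C) and DAPI (1:800). Read-out was mean fluorescence intensity.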"}, "[6]": {"test_system": "rat synovial cells", "experiment": "Morphology of rat synovial cells in vitro", "assay_type": "cell-based", "details": "1 μM, 48 h, Figure 3", "procedure,_shortened": "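Synovial cells at 70–80% confluence were detached with 0.25% trypsin and seeded at 5000 cells/well in 24-well plates. Groups received test compound (1 μM), methotrexate (1 μM) or DMSO, with an untreated normal group. After 48 h culture, morphology was examined by cell imaging analysis.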"}, "[7]": {"test_system": "rat synovial cells", "details": "read-out: IC50, growth of synovial cells; cited from earlier work"}, "[8]": {"details": "50 mg·kg^–1·d^–1 for 14 days, Figure 4a"}}, "note": "Marks after values point to notes of the source that are not given here.", "data": [{"smiles": "O=C1C=C2CC[C@@H](O)CC2C(=O)C1", "note": "(stereo partly drawn) [Compound 32, (7R)-7-hydroxy-6,7,8,8a-tetrahydronaphthalene-1, 3 (2H, 5H)-dione]", "values": [{"measurement": "LDH activity ± SD", "setting": "[1]", "value": "307.02 ± 30.86 ^c U/L"}, {"measurement": "LDH content in the supernatant / damage to synovial cells (in words)", "setting": "[1]", "value": "little damage to synovial cells"}, {"measurement": "IL-6 content in serum after treatment", "setting": "[2]", "value": "basically at a low level"}, {"measurement": "TNF-α content in serum after treatment", "setting": "[2]", "value": "decreased"}, {"measurement": "change of paw volume before and after treatment", "setting": "[2]; [8]", "value": "little change"}, {"measurement": "change of paw volume before and after treatment", "setting": "[2]; 100 mg·kg^–1·d^–1 for 14 days, Figure 4b", "value": "hardly changed"}, {"measurement": "LD50 at 14 days", "setting": "[3]", "value": "2658 ± 9.06", "unit": "mg/kg"}, {"measurement": "content of IL-1β in the supernatant", "setting": "[4]", "value": "significantly decreased"}, {"measurement": "content of IL-6 in the supernatant", "setting": "[4]", "value": "significantly decreased"}, {"measurement": "content of TNF-α in the supernatant", "setting": "[4]", "value": "significantly decreased"}, {"measurement": "expression of MyD88", "setting": "[5]", "value": "significantly downregulated"}, {"measurement": "expression of NF-κB", "setting": "[5]", "value": "significantly downregulated"}, {"measurement": "expression of TLR4", "setting": "[5]", "value": "significantly downregulated"}, {"measurement": "expression of the IκB protein", "setting": "[5]", "value": "significantly upregulated"}, {"measurement": "morphology of rat synovial cells", "setting": "[6]", "value": "significant concentration dependence on synovial cell injury"}]}, {"smiles": "CN(Cc1cnc2nc(N)nc(N)c2n1)c1ccc(C(=O)N[C@@H](CCC(=O)O)C(=O)O)cc1", "note": "[methotrexate, reference compound]", "values": [{"measurement": "LDH activity ± SD", "setting": "[1]", "value": "438.75 ± 11.50 ^c U/L"}, {"measurement": "LDH content in the supernatant / damage to synovial cells (in words)", "setting": "[1]", "value": "significantly increased"}, {"measurement": "IL-6 content in serum after treatment", "setting": "[2]", "value": "basically at a low level"}, {"measurement": "TNF-α content in serum after treatment", "setting": "[2]", "value": "decreased"}, {"measurement": "change of paw volume before and after treatment", "setting": "[2]; [8]", "value": "significant volume change"}, {"measurement": "LD50 at 14 days", "setting": "[3]", "value": "1368 ± 5.34", "unit": "mg/kg"}, {"measurement": "content of IL-1β in the supernatant", "setting": "[4]", "value": "significantly decreased"}, {"measurement": "content of IL-6 in the supernatant", "setting": "[4]", "value": "significantly decreased"}, {"measurement": "content of TNF-α in the supernatant", "setting": "[4]", "value": "significantly decreased"}, {"measurement": "expression of MyD88", "setting": "[5]", "value": "significantly downregulated"}, {"measurement": "expression of NF-κB", "setting": "[5]", "value": "significantly downregulated"}, {"measurement": "expression of TLR4", "setting": "[5]", "value": "significantly downregulated"}, {"measurement": "expression of the IκB protein", "setting": "[5]", "value": "significantly upregulated"}, {"measurement": "morphology of rat synovial cells", "setting": "[6]", "value": "significantly damaged"}]}, {"smiles": "CC(C)[C@H]1CC[C@]2(C)C(=O)CCC(=O)C=C12", "note": "[Dysodensiol K]", "values": [{"measurement": "IC50", "setting": "[7]", "value": "11.8 ± 0.23", "unit": "µM"}]}, {"smiles": "CCOC(=O)[C@@H]1CCC2=CC(=O)CC(=O)C2C1", "note": "(stereo partly drawn) [Compound 23]", "values": [{"measurement": "LDH activity ± SD", "setting": "[1]", "value": "342.78 ± 22.74 ^c U/L"}, {"measurement": "LDH content in the supernatant / damage to synovial cells (in words)", "setting": "[1]", "value": "little damage to synovial cells"}, {"measurement": "LD50 at 14 days", "setting": "[3]", "value": "2307 ± 7.37", "unit": "mg/kg"}, {"measurement": "morphology of rat synovial cells", "setting": "[6]", "value": "significant concentration dependence on synovial cell injury"}]}, {"smiles": "CC(=O)N[C@@H]1CCC2=CC(=O)CC(=O)C2C1", "note": "(stereo partly drawn) [Compound 33]", "values": [{"measurement": "LDH activity ± SD", "setting": "[1]", "value": "264.24 ± 27.71", "unit": "U/L"}, {"measurement": "LDH content in the supernatant / damage to synovial cells (in words)", "setting": "[1]", "value": "little damage to synovial cells"}]}, {"smiles": "O=C1C=C2CC[C@@H](C(=O)O)CC2C(=O)C1", "note": "(stereo partly drawn) [Compound 21]", "values": [{"measurement": "LDH activity ± SD", "setting": "[1]", "value": "297.79 ± 49.6", "unit": "U/L"}, {"measurement": "LDH content in the supernatant / damage to synovial cells (in words)", "setting": "[1]", "value": "little damage to synovial cells"}]}, {"smiles": "O=C1C=C2CC[C@@H](C3CCC(=O)CC3)CC2C(=O)C1", "note": "(stereo partly drawn) [Compound 28, (7R)-7-(4-oxocyclohexyl)-6,7,8,8a-tetrahydronaphthalene-1, 3 (2H, 5H)-dione]", "values": [{"measurement": "LDH activity ± SD", "setting": "[1]", "value": "375.29 ± 17.87 ^c U/L"}, {"measurement": "LDH content in the supernatant / damage to synovial cells (in words)", "setting": "[1]", "value": "little damage to synovial cells"}, {"measurement": "morphology of rat synovial cells", "setting": "[6]", "value": "significant concentration dependence on synovial cell injury"}]}, {"smiles": "O=C1C=C2CCC(F)(F)CC2C(=O)C1", "note": "(stereo not drawn) [Compound 36, 7,7-difluoro-6,7,8,8a-tetrahydronaphthalene-1,3 (2H, 5H)-dione]", "values": [{"measurement": "LDH activity ± SD", "setting": "[1]", "value": "292.07 ± 31.56", "unit": "U/L"}, {"measurement": "LDH content in the supernatant / damage to synovial cells (in words)", "setting": "[1]", "value": "little damage to synovial cells"}, {"measurement": "LD50 at 14 days", "setting": "[3]", "value": "2709 ± 8.63", "unit": "mg/kg"}, {"measurement": "morphology of rat synovial cells", "setting": "[6]", "value": "significant concentration dependence on synovial cell injury"}]}]}
